Laboratory results published in PMC6392825 (ChemistryOpen, 2019).
Values after ≈ are worked out from the molar mass of the structure shown.

Experiments:
EA.hy926 [1] = test: Cell growth inhibition, protein content; format: cell-based; conditions: Homo sapiens, EA.hy 926, 72 h, read-out: IC50 SRB
Summary of the method: (§1)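 Cell lines from ATCC, grown in DMEM+glutamax with 1% NEAA, 1% P/S and 10% FBS at 37 °C, 10% CO2. Seeded at 20000 cells/well for 24 h, then exposed to test compound (25 mM DMSO stock) for three days. Fixed with cold TCA for 1 h at 4 °C, stained 30 min with 0.4% SRB in 1% acetic acid, dissolved in 10 mM Tris, A490. Triplicate; IC50 given as mean ± SD combined with MTT data (n ≥ 3).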

Caco‐2 [2] = test: Cell growth inhibition, protein content; format: cell-based; conditions: Homo sapiens, Caco-2, 72 h, read-out: IC50 SRB
Summary of the method: as §1

HepG2 [3] = test: Intracellular ROS assay; format: cell-based; conditions: for activity at 1 µM / activity at 10 µM: Homo sapiens, HepG2, read-out: Intracellular ROS, percentage compared to the untreated control cells (ROS/SRB); for change of intracellular ROS in words: HepG2, vs untreated control, 10 and 1 μM
Summary of the method: (§2)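 Cells seeded at 20000/well and grown 24 h at 37 °C, 10% CO2, then treated with test compound at 10 and 1 μM in serum-free medium. NAC and doxorubicin served as controls. After a PBS wash, cells were loaded with 20 μM DCFH-DA for 30 min, washed, and held 1 h in phenol red-free DMEM. Fluorescence read at ex 485/em 535 nm and normalized to SRB in the same well. Reported as % of untreated control, n ≥ 3, two-tailed t-test with unequal variances.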

HepG2 [4] = test: Cytotoxicity, mitochondrial activity; format: cell-based; conditions: Homo sapiens, HepG2, 72 h, read-out: IC50 MTT
Summary of the method: (§3)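 Seeded at 20000 cells/well in DMEM and grown 24 h at 37 °C, 10% CO2. Medium was then replaced with serum-free medium holding test compound (25 mM DMSO stock) at various concentrations for 72 h, in triplicate; doxorubicin was the positive control. MTT (5 mg/mL stock in PBS) added for 2 h, formazan dissolved in DMSO, A570. IC50 derived from % surviving cells, reported as mean ± SD combined with SRB data.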

[5] = Chemical antioxidant capacity, FRAP assay
HepG2 [6] = test: Cell growth inhibition, protein content; format: cell-based; conditions: Homo sapiens, HepG2, 72 h, read-out: IC50 SRB
Summary of the method: as §1

Caco‐2 [7] = test: Intracellular ROS assay; format: cell-based; conditions: for activity at 1 µM / activity at 10 µM: Homo sapiens, Caco-2, read-out: Intracellular ROS, percentage compared to the untreated control cells (ROS/SRB); for change of intracellular ROS in words: Caco‐2, vs untreated control, 10 and 1 μM
Summary of the method: as §2

[8] = Water solubility, shake flask method, 0.1 M phosphate buffer pH 6.8; format: physicochemical; conditions: 37 °C, pH 6.8, aqueous buffer, thermodynamic from solid
Caco‐2 [9] = test: Cytotoxicity, mitochondrial activity; format: cell-based; conditions: Homo sapiens, Caco-2, 72 h, read-out: IC50 MTT
Summary of the method: as §3

HT‐29 [10] = test: Intracellular ROS assay; format: cell-based; conditions: for activity at 1 µM / activity at 10 µM: Homo sapiens, HT-29, read-out: Intracellular ROS, percentage compared to the untreated control cells (ROS/SRB); for change of intracellular ROS in words: HT‐29, vs untreated control, 10 and 1 μM
Summary of the method: as §2

EA.hy926 [11] = test: Cytotoxicity, mitochondrial activity; format: cell-based; conditions: Homo sapiens, EA.hy 926, 72 h, read-out: IC50 MTT
Summary of the method: as §3

EA.hy926 [12] = test: Intracellular ROS assay; format: cell-based; conditions: for activity at 1 µM / activity at 10 µM: Homo sapiens, EA.hy 926, read-out: Intracellular ROS, percentage compared to the untreated control cells (ROS/SRB)
Summary of the method: as §2

HT‐29 [13] = test: Cell growth inhibition, protein content; format: cell-based; conditions: Homo sapiens, HT-29, 72 h, read-out: IC50 SRB
Summary of the method: as §1

HT‐29 [14] = test: Cytotoxicity, mitochondrial activity; format: cell-based; conditions: Homo sapiens, HT-29, 72 h, read-out: IC50 MTT
Summary of the method: as §3

| IC50 (Caco‐2 [2]) [µM] | IC50 (HepG2 [6]) [µM] | solubility at 90 min [8] [µM] | solubility at 24 h [8] [µM] | Compound | IC50 (EA.hy926 [1]) [µM] | activity at 1 µM (HepG2 [3]) [%] | activity at 10 µM (HepG2 [3]) [%] | IC50 (HepG2 [4]) [µM] | FRAP (Trolox equivalent per μM) [5] [Trolox equivalent per μM] | FRAP (curcumin equivalent per μM) [5] | activity at 1 µM (Caco‐2 [7]) [%] | activity at 10 µM (Caco‐2 [7]) [%] | IC50 (Caco‐2 [9]) [µM] | activity at 1 µM (HT‐29 [10]) [%] | activity at 10 µM (HT‐29 [10]) [%] | IC50 (EA.hy926 [11]) [µM] | activity at 1 µM (EA.hy926 [12]) [%] | activity at 10 µM (EA.hy926 [12]) [%] | IC50 (HT‐29 [13]) [µM] | IC50 (HT‐29 [14]) [µM] | also measured |
| --- | --- | --- | --- | --- | --- | --- | --- | --- | --- | --- | --- | --- | --- | --- | --- | --- | --- | --- | --- | --- | --- |
| 25.8 ± 1.1 | 20.6 ± 1.4 | 9.9 ± 0.4 (≈ 3.2 µg/mL) | 11.6 ± 0.6 (≈ 3.75 µg/mL) | COc1cc(/C=C/C(=O)/C=C(O)/C=C/c2ccccn2)ccc1O [3 b, (1E,4Z,6E)‐5‐Hydroxy‐1‐(4‐hydroxy‐3‐methoxyphenyl)‐7‐(pyridin‐2‐yl)hepta‐1,4,6‐triene‐3‐one] | 3.1 | 108 ± 6.7 | 91.9 ± 9.2 | 24.6 ± 4.8 | 0.41 | 0.40 curcumin equivalent per μM | 92.7 ± 5.4 | 99.7 ± 6.2 | 22.3 ± 0.9 | 80.8 ± 2.5 | 93.6 ± 3.1 | 1.1 ± 0.1 | 100 ± 7 | 127 ± 4.9 | 34.8 ± 1.2 | 34.3 ± 2.7 | – |
| 25 ± 1.8 | 16.8 ± 0.9 | 8.1 ± 1.6 (≈ 2.62 µg/mL) | 14.5 ± 1.1 (≈ 4.69 µg/mL) | COc1cc(/C=C/C(=O)/C=C(O)/C=C/c2cccnc2)ccc1O [3 a, (1E,4Z,6E)‐5‐Hydroxy‐1‐(4‐hydroxy‐3‐methoxyphenyl)‐7‐(pyridin‐3‐yl)hepta‐1,4,6‐triene‐3‐one] | 3.8 | 116 ± 12.8 | 82.3 ± 1.9 | 14.1 ± 0.3 | 0.42 | 0.40 curcumin equivalent per μM | 106 ± 8.4 | 120 ± 8.7 | 14.6 ± 2 | 83.2 ± 3.2 | 89.9 ± 4.3 | 8.5 ± 0.4 | 123 ± 9.5 | 95.5 ± 5.1 | 20.9 ± 0.9 | 17.9 ± 0.1 | change of intracellular ROS in words (HepG2 [3]): significantly decreased ROS signal; change of intracellular ROS in words (Caco‐2 [7]): significantly increased ROS production; change of intracellular ROS in words (HT‐29 [10]): significantly decreased ROS signal |
| 18.7 ± 1.2 | > 75 | 8.8 ± 0.4 (≈ 2.81 µg/mL) | 7.7 ± 0.7 (≈ 2.46 µg/mL) | COc1cc(/C=C/c2cc(/C=C/c3cccnc3)[nH]n2)ccc1O [4 a, 2‐Methoxy‐4‐{(E)‐2‐[5‐((E)‐2‐(pyridin‐3‐yl)vinyl)‐1H‐pyrazol‐3‐yl]vinyl}phenol] | 60.7 ± 0.7 | 88.4 ± 6.3 | 83.1 ± 5.5 | 11.2 ± 0.1 | 0.57 | 0.55 curcumin equivalent per μM | 79.1 ± 8.8 | 86.7 ± 2 | 53.7 ± 6.1 | 61.3 ± 6.9 | 84.8 ± 3.8 | 18.5 ± 1.3 | – | 97.3 ± 7.3 | 24 ± 1.6 | > 75 | antioxidant activity in words, FRAP [5]: comparable to ascorbic acid; change of intracellular ROS in words (Caco‐2 [7]): significantly decreased ROS production; change of intracellular ROS in words (HT‐29 [10]): significantly decreased ROS signal |

Further lines, the compound ahead of its results:

| Compound | IC50 (Caco‐2 [2]) [µM] | IC50 (HepG2 [6]) [µM] | solubility at 90 min [8] [µM] | solubility at 24 h [8] [µM] | IC50 (EA.hy926 [1]) [µM] | activity at 1 µM (HepG2 [3]) [%] | activity at 10 µM (HepG2 [3]) [%] | IC50 (HepG2 [4]) [µM] | FRAP (Trolox equivalent per μM) [5] [Trolox equivalent per μM] | FRAP (curcumin equivalent per μM) [5] | activity at 1 µM (Caco‐2 [7]) [%] | activity at 10 µM (Caco‐2 [7]) [%] | IC50 (Caco‐2 [9]) [µM] | activity at 1 µM (HT‐29 [10]) [%] | activity at 10 µM (HT‐29 [10]) [%] | IC50 (EA.hy926 [11]) [µM] | activity at 1 µM (EA.hy926 [12]) [%] | activity at 10 µM (EA.hy926 [12]) [%] | IC50 (HT‐29 [13]) [µM] | IC50 (HT‐29 [14]) [µM] | also measured |
| --- | --- | --- | --- | --- | --- | --- | --- | --- | --- | --- | --- | --- | --- | --- | --- | --- | --- | --- | --- | --- | --- |
| O=C(/C=C(O)/C=C/c1cccs1)/C=C/c1c[nH]c2ccccc12 [3 m, (1E,4Z,6E)‐5‐Hydroxy‐1‐(1H‐indol‐3‐yl)‐7‐(thiophen‐2‐yl)hepta‐1,4,6‐trien‐3‐one] | 5.7 ± 0.2 | 10.8 ± 1.6 | 1.27 (≈ 0.408 µg/mL) | 1.25 (≈ 0.402 µg/mL) | 8.6 ± 0.5 | 318 ± 13.2 | 424 ± 28.4 | 4.7 ± 0.2 | 0.10 | 0.09 curcumin equivalent per μM | 238 ± 5.5 | 295 ± 11.1 | 0.5 ± 0.3 | 247 ± 15.5 | 337 ± 22 | 4.4 ± 0.4 | 344 ± 7.1 | 322 ± 9.6 | 4.8 ± 0.3 | 6.9 | – |
| O=C1O[C@H]([C@@H](O)CO)C(O)=C1O [Ascorbic acid, ascorbic acid, reference compound] | – | – | – | – | – | – | – | – | 0.60 | 0.57 curcumin equivalent per μM | – | – | – | – | – | – | – | – | – | – | – |
| Cc1c(C)c2c(c(C)c1O)CCC(C)(C(=O)O)O2 (centres unmarked) [Trolox, reference compound] | – | – | – | – | – | – | – | – | – | 1.00 curcumin equivalent per μM | – | – | – | – | – | – | – | – | – | – | – |
| O=C(/C=C(O)/C=C/c1ccc2ccccc2n1)/C=C/c1c[nH]c2ccccc12 [3 k, (1E,4Z,6E)‐5‐Hydroxy‐1‐(1H‐indol‐3‐yl)‐7‐(quinolin‐2‐yl)hepta‐1,4,6‐trien‐3‐one] | 47.5 ± 0.2 | 54.1 ± 1 | 8.1 ± 0.1 (≈ 2.97 µg/mL) | 9.6 ± 0.8 (≈ 3.52 µg/mL) | 53.2 ± 1.3 | 156 ± 13 | 197 ± 24.6 | 56.2 ± 1.6 | 0.20 | 0.19 curcumin equivalent per μM | 162 ± 21.7 | 168 ± 28.1 | 44.7 ± 2.1 | 112 ± 10.8 | 116 ± 7.1 | 38.3 ± 1.7 | 120 ± 9.2 | 126 ± 5.6 | 43.8 ± 0.9 | 42 ± 2 | – |
| CC(=O)N[C@@H](CS)C(=O)O [NAC, N‐acetyl‐L‐cysteine, reference compound] | – | – | – | – | – | 77.1 ± 7.8 | 63.1 ± 4.3 | – | – | – | 83.7 ± 6.2 | 83.5 ± 5.1 | – | 82.7 ± 3.4 | 75.3 ± 3.3 | – | 84.2 ± 4.8 | 76.6 ± 8.3 | – | – | change of intracellular ROS in words (HepG2 [3]): significant decrease in ROS generation; change of intracellular ROS in words (Caco‐2 [7]): significant decrease in ROS generation; change of intracellular ROS in words (HT‐29 [10]): significant decrease in ROS generation; change of intracellular ROS in words (EA.hy926 [12]; EA.hy926, vs untreated control, 10 and 1 μM): significant decrease in ROS generation |
| Cc1c(C)c2c(c(C)c1O)CC[C@@](C)(CCC[C@H](C)CCC[C@H](C)CCCC(C)C)O2 [α‐Tocopherol, α‐tocopherol, reference compound] | – | – | – | – | – | – | – | – | 0.70 | 0.68 curcumin equivalent per μM | – | – | – | – | – | – | – | – | – | – | – |
